MIC and Activity data for 6 compounds are collected here from ChEMBL document CHEMBL1148866, “Design and synthesis of beta-methoxyacrylate analogues via click chemistry and biological evaluations” (2007).

Common to all, as to type: functional
One assay deals with Aspergillus flavus. The experiment in a line: Antifungal activity against Aspergillus flavus. Put shortly:
(§1)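 MIC determined in 96-well plates. 1-mm diameter mycelial pieces were incubated in Czapek Dox minimal medium across a range of compound concentrations, and the MIC was read from mycelial growth.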

A further assay deals with Fusarium oxysporum. As to the kind of experiment: Antifungal activity against Fusarium oxysporum. Put shortly: as §1
The subject of a further assay is Alternaria brassicae. The experiment in a line: Antifungal activity against Alternaria brassicae. Put shortly:
as §1

Assay [1] deals with Simplicillium lamellicola. As to the kind of experiment: Antifungal activity against Verticillium lamellicola. In outline:
as §1

The test system of the next assay is Radish. The experiment in a line: Effect on growth of Raphanus sativus assessed as length of hypocotyl at 50 ug/mL by seed germination assay.
The next assay has as its system Alternaria brassicicola. The experiment in a line: Antifungal activity against Alternaria brassicola. Put shortly: as §1

Molecules are shown by their SMILES. In brackets after ≈: the same amount, converted by molar mass. Some results are limits rather than exact numbers.

For `CO/C=C(/C(=O)OC)c1cc(Cl)ccc1Cn1cc(C2=CCCCC2)nn1`, the MIC in the assay with Aspergillus flavus is over 1500 µg/mL; against Fusarium oxysporum it was 1500 µg/mL (≈ 3870 µM); in the assay on Alternaria brassicae, 1000 µg/mL (≈ 2580 µM); in assay [1], 1500 µg/mL (≈ 3870 µM); against Alternaria brassicicola, 1000 µg/mL (≈ 2580 µM). In addition, the Activity in the assay with Radish is listed as 14 mm.

Turning to `CO/C=C(/C(=O)OC)c1cc(Cl)ccc1Cn1cc(-c2ccccc2)nn1`, the MIC against Aspergillus flavus is over 1500 µg/mL; in the assay with Fusarium oxysporum, 1000 µg/mL (≈ 2610 µM); with Alternaria brassicae, 1000 µg/mL (≈ 2610 µM); in assay [1], 1500 µg/mL (≈ 3910 µM); in the assay with Alternaria brassicicola it was 1000 µg/mL (≈ 2610 µM). The Activity with Radish was 18.8 mm.

In the case of `CO/C=C(/C(=O)OC)c1ccccc1Oc1cc(Oc2ccccc2C#N)ncn1` [AZOXYSTROBIN], the Activity with Radish is on record as 2 mm.

In the case of `CO/C=C(/C(=O)OC)c1cc(Cl)ccc1Cn1cc(-c2ccccc2C=O)nn1`, the MIC against Aspergillus flavus was found to be 1500 µg/mL (≈ 3640 µM); against Fusarium oxysporum, 1000 µg/mL (≈ 2430 µM); against Alternaria brassicae, 1000 µg/mL (≈ 2430 µM); in assay [1] it was 1000 µg/mL (≈ 2430 µM); against Alternaria brassicicola it was 1000 µg/mL (≈ 2430 µM). The Activity in the assay with Radish is given as 25 mm.

`CO/C=C(/C(=O)OC)c1cc(Cl)ccc1Cn1cc(S(=O)(=O)c2ccc(C)cc2)nn1`: the MIC is 500 µg/mL (≈ 1080 µM) in the assay on Aspergillus flavus; 500 µg/mL (≈ 1080 µM) in the assay on Fusarium oxysporum; 400 µg/mL (≈ 866 µM) against Alternaria brassicae; 500 µg/mL (≈ 1080 µM) in assay [1]; 500 µg/mL (≈ 1080 µM) in the assay on Alternaria brassicicola. Also, in the assay with Radish, the Activity amounted to 30.7 mm.

As to `C#CS(=O)(=O)c1ccc(C)cc1`, the MIC (in the assay on Aspergillus flavus; in the assay with Fusarium oxysporum; in the assay with Alternaria brassicae; in assay [1]; in the assay on Alternaria brassicicola) was 4 µg/mL (≈ 22.2 µM) in each case. Moreover, in the assay on Radish, the Activity was determined as 56.2 mm.

The MIC is the lowest concentration that inhibits growth of the organism. A lower MIC goes with inhibition by little substance.
